Consider three compounds from ChEMBL document CHEMBL4665666, “Discovery and characterization of trypanocidal cysteine protease inhibitors from the 'malaria box'” (Eur J Med Chem, 2019).

The source made the active and inactive calls. The rule behind the calls is not given here.

In assay [1] the target is Cruzipain (Trypanosoma cruzi) (UniProt P25779). The assay can be described thus: Inhibition of recombinant Trypanosoma cruzi cruzain at 5 uM using Z-FR-AMC as substrate and measured at 12 sec interval for 5 mins without preincubation by fluorimetric analysis relative to control. The procedure, abridged:
(§1)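 Recombinant rhodesain or cruzain (1 nM) in 0.1 M sodium acetate pH 5.5, 0.01% Triton X-100, 1 mM β-mercaptoethanol. Compound at a single concentration, either without or after 10 min enzyme pre-incubation. Inhibition is relative to DMSO, with E-64 as positive control. Done in duplicate (primary screen) or triplicate.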

Assay [2] shares this target. Put plainly: Inhibition of recombinant Trypanosoma cruzi cruzain at 5 uM using Z-FR-AMC as substrate preincubated for 10 mins followed by substrate addition and measured at 12 sec interval for 5 mins by fluorimetric analysis relative to control. The note with it: time 15.0 min. The procedure, abridged:
as §1

Assay [3] has as its target Rhodesain (Trypanosoma brucei rhodesiense) (UniProt Q95PM0). The assay can be described thus: Inhibition of recombinant Trypanosoma brucei rhodesain expressed in Pichia pastoris at 5 uM using Z-FR-AMC as substrate and measured at 12 sec interval for 5 mins without preincubation by fluorimetric analysis relative to control. The procedure, abridged:
as §1

The target is the same in assay [4]. The assay can be described thus: Inhibition of recombinant Trypanosoma brucei rhodesain expressed in Pichia pastoris at 5 uM using Z-FR-AMC as substrate preincubated for 10 mins followed by substrate addition and measured at 12 sec interval for 5 mins by fluorimetric analysis relative to control. Conditions: time 15.0 min. The procedure, abridged:
as §1

The target in assay [5] is Cruzipain (Trypanosoma cruzi) (UniProt P25779). Put plainly: Inhibition of recombinant Trypanosoma cruzi cruzain at 10 uM using Z-FR-AMC as substrate and measured at 12 sec interval for 5 mins without preincubation by fluorimetric analysis relative to control. The procedure, abridged:
(§2)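 Recombinant rhodesain or cruzain (1 nM) in 0.1 M sodium acetate pH 5.5, 0.01% Triton X-100, 1 mM β-mercaptoethanol. Compound at a single concentration, either without or after 10 min enzyme pre-incubation. Z-FR-AMC 2.5 µM, read at 340/440 nm every 12 s for 5 min. Inhibition is relative to DMSO, with E-64 as positive control. Done in duplicate (primary screen) or triplicate.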

Assay [6] has the same target. Put plainly: Inhibition of recombinant Trypanosoma cruzi cruzain at 10 uM using Z-FR-AMC as substrate preincubated for 10 mins followed by substrate addition and measured at 12 sec interval for 5 mins by fluorimetric analysis relative to control. Conditions: time 15.0 min. The procedure, abridged:
as §2

Assay [7] deals with Rhodesain (Trypanosoma brucei rhodesiense) (UniProt Q95PM0). The assay can be described thus: Inhibition of recombinant Trypanosoma brucei rhodesain expressed in Pichia pastoris at 10 uM using Z-FR-AMC as substrate and measured at 12 sec interval for 5 mins without preincubation by fluorimetric analysis relative to control. The procedure, abridged: as §2
The target is the same in assay [8]. Put plainly: Inhibition of recombinant Trypanosoma brucei rhodesain expressed in Pichia pastoris at 10 uM using Z-FR-AMC as substrate preincubated for 10 mins followed by substrate addition and measured at 12 sec interval for 5 mins by fluorimetric analysis relative to control. The note with it: time 15.0 min. The procedure, abridged:
as §2

Assay [9] concerns the target T1, Cruzipain (Trypanosoma cruzi, UniProt P25779). The assay can be described thus: Inhibition of recombinant Trypanosoma cruzi cruzain using Z-FR-AMC as substrate and measured at 12 sec interval for 5 mins without preincubation by fluorimetric analysis. The procedure, abridged:
(§3)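 Cruzain (recombinant, 1 nM) in 0.1 M sodium acetate pH 5.5 with 0.01% Triton X-100 and 1 mM β-mercaptoethanol; Z-FR-AMC 2.5 µM, read at 340/440 nm every 12 s for 5 min, with or without 10 min enzyme–compound pre-incubation. […] For mechanism and Ki, 0.3–20.0 µM substrate and five inhibitor levels were used, with Lineweaver-Burk plots.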

Assay [10] deals with Cruzipain (Trypanosoma cruzi) (UniProt P25779). Put plainly: Inhibition of recombinant Trypanosoma cruzi cruzain at 10 uM preincubated for 10 mins in presence of 0.1% Triton X-100 relative to control. The procedure, abridged:
(§4)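 To test detergent sensitivity, cruzain was pre-incubated 10 min at room temperature with compound with no Triton X-100, 0.01% or 0.1% Triton X-100. Cleavage of Z-FR-AMC was then followed at pH 5.5 in acetate buffer. Percent inhibition was compared across detergent levels.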

For assay [11] the target is unchanged. Put plainly: Inhibition of recombinant Trypanosoma cruzi cruzain at 10 uM preincubated for 10 mins in presence of 0.01% Triton X-100 relative to control. The procedure, abridged: as §4
Assay [12] shares this target. Put plainly: Inhibition of recombinant Trypanosoma cruzi cruzain at 10 uM preincubated for 10 mins in absence of Triton X-100 relative to control. The procedure, abridged:
as §4

Assay [13] shares this target. The assay can be described thus: Inhibition of recombinant Trypanosoma cruzi cruzain at 10 uM preincubated with BSA for 5 mins followed by incubation with enzyme for 5 mins followed by substrate addition relative to control. Conditions: time 10.0 min. The procedure, abridged: (§5)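 For BSA sensitivity, compound was held 5 min with BSA (2 mg/mL in 0.001% Triton X-100), then 5 min with 1 nM cruzain, before substrate was added and activity monitored. Parallel runs omitted BSA under otherwise identical conditions.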

Assay [14] shares this target. The assay can be described thus: Inhibition of recombinant Trypanosoma cruzi cruzain at 10 uM preincubated with enzyme for 5 mins followed by substrate addition in absence of BSA relative to control. The procedure, abridged:
as §5

Assay [15] relates to Trypanosoma cruzi. The assay can be described thus: Trypanocidal activity against Trypanosoma cruzi Tulahuen C4 assessed as reduction in parasite viability. The format is functional, organism-based.
Assay [16] has as its system Trypanosoma brucei brucei. The assay can be described thus: Trypanocidal activity against Trypanosoma brucei brucei Squib 427 assessed as reduction in parasite viability. It is filed as functional, organism-based.
The subject of assay [17] is Trypanosoma brucei rhodesiense. The assay can be described thus: Trypanocidal activity against Trypanosoma brucei rhodesiense STI B900 assessed as reduction in parasite viability. The format is functional, organism-based.
In assay [18] the target is Cruzipain (Trypanosoma cruzi) (UniProt P25779). The assay can be described thus: Inhibition of recombinant Trypanosoma cruzi cruzain at 2.5 uM using Z-FR-AMC as substrate and measured at 12 sec interval for 5 mins without preincubation by fluorimetric analysis relative to control. The procedure, abridged: as §2
Assay [19] has the same target. The assay can be described thus: Inhibition of recombinant Trypanosoma cruzi cruzain at 2.5 uM using Z-FR-AMC as substrate preincubated for 10 mins followed by substrate addition and measured at 12 sec interval for 5 mins by fluorimetric analysis relative to control. The note with it: time 15.0 min. The procedure, abridged: as §2
In assay [20] the target is Rhodesain (Trypanosoma brucei rhodesiense) (UniProt Q95PM0). Put plainly: Inhibition of recombinant Trypanosoma brucei rhodesain expressed in Pichia pastoris at 2.5 uM using Z-FR-AMC as substrate and measured at 12 sec interval for 5 mins without preincubation by fluorimetric analysis relative to control. The procedure, abridged: (§6)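 Run with no pre-incubation or with 10 min enzyme-compound pre-incubation. Fluorescence read at 340/440 nm. Concentration was set by solubility under assay conditions. Inhibition is against DMSO, with E-64 as positive control; triplicate.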

The target is the same in assay [21]. The assay can be described thus: Inhibition of recombinant Trypanosoma brucei rhodesain expressed in Pichia pastoris at 2.5 uM using Z-FR-AMC as substrate preincubated for 10 mins followed by substrate addition and measured at 12 sec interval for 5 mins by fluorimetric analysis relative to control. The note with it: time 15.0 min. The procedure, abridged:
as §6

In assay [22] the target is Cruzipain (Trypanosoma cruzi) (UniProt P25779). Put plainly: Inhibition of recombinant Trypanosoma cruzi cruzain at 100 uM using Z-FR-AMC as substrate and measured at 12 sec interval for 5 mins without preincubation by fluorimetric analysis relative to control. The procedure, abridged: as §2
Assay [23] shares this target. The assay can be described thus: Inhibition of recombinant Trypanosoma cruzi cruzain at 100 uM using Z-FR-AMC as substrate preincubated for 10 mins followed by substrate addition and measured at 12 sec interval for 5 mins by fluorimetric analysis relative to control. The note with it: time 15.0 min. The procedure, abridged:
as §2

Assay [24] addresses Rhodesain (Trypanosoma brucei rhodesiense) (UniProt Q95PM0). Put plainly: Inhibition of recombinant Trypanosoma brucei rhodesain expressed in Pichia pastoris at 100 uM using Z-FR-AMC as substrate and measured at 12 sec interval for 5 mins without preincubation by fluorimetric analysis relative to control. The procedure, abridged: as §6
Assay [25] has the same target. Put plainly: Inhibition of recombinant Trypanosoma brucei rhodesain expressed in Pichia pastoris at 100 uM using Z-FR-AMC as substrate preincubated for 10 mins followed by substrate addition and measured at 12 sec interval for 5 mins by fluorimetric analysis relative to control. Conditions: time 15.0 min. The procedure, abridged:
as §6

Assay [26] deals with T1, Cruzipain. Put plainly: Inhibition of recombinant Trypanosoma cruzi cruzain using Z-FR-AMC as substrate preincubated for 10 mins followed by substrate addition and measured at 12 sec interval for 5 mins by fluorimetric analysis. The procedure, abridged: as §3
In assay [27] the target is Rhodesain (Trypanosoma brucei rhodesiense, UniProt Q95PM0). Put plainly: Inhibition of recombinant Trypanosoma brucei rhodesain expressed in Pichia pastoris using Z-FR-AMC as substrate preincubated for 10 mins followed by substrate addition and measured at 12 sec interval for 5 mins by fluorimetric analysis. The procedure, abridged: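 Rhodesain (1 nM) with Z-FR-AMC (2.5 µM) in 0.1 M sodium acetate pH 5.5, 0.01% Triton X-100, 1 mM β-mercaptoethanol, with or without 10 min enzyme-compound pre-incubation. Fluorescence read at 340/440 nm. IC50 by four-parameter nonlinear regression from at least six concentrations in triplicate, with at least two independent runs. Mean ± SEM reported.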

For assay [28], the target named is Cruzipain (Trypanosoma cruzi) (UniProt P25779). Put plainly: Inhibition of recombinant Trypanosoma cruzi cruzain at 100 uM preincubated for 10 mins in presence of 0.1% Triton X-100 relative to control. The procedure, abridged: as §4
For assay [29] the target is unchanged. Put plainly: Inhibition of recombinant Trypanosoma cruzi cruzain at 100 uM preincubated for 10 mins in presence of 0.01% Triton X-100 relative to control. The procedure, abridged: as §4
Assay [30] has the same target. The assay can be described thus: Inhibition of recombinant Trypanosoma cruzi cruzain at 100 uM preincubated for 10 mins in absence of Triton X-100 relative to control. The procedure, abridged:
as §4

Assay [31] has the same target. The assay can be described thus: Inhibition of recombinant Trypanosoma cruzi cruzain at 100 uM preincubated with BSA for 5 mins followed by incubation with enzyme for 5 mins followed by substrate addition relative to control. The note with it: time 10.0 min. The procedure, abridged:
as §5

Assay [32] has the same target. Put plainly: Inhibition of recombinant Trypanosoma cruzi cruzain at 100 uM preincubated with enzyme for 5 mins followed by substrate addition in absence of BSA relative to control. The procedure, abridged:
as §5

In assay [33] the test system is Trypanosoma cruzi. The assay can be described thus: Trypanocidal activity against Trypanosoma cruzi Y strain trypomastigotes infected in C57BL/6 mouse peritoneal macrophage assessed as reduction in number of trypomastigotes release at 50 uM and measured after day 3 to day 11 post-infection by Neubauer chamber method. The format is functional, organism-based. The note with it: time 11.0 day. The procedure, abridged:
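Thioglycolate-elicited peritoneal macrophages from female C57BL/6 mice, 2 × 10^5/well, infected 2 h at 37°C with Y strain trypomastigotes at 5:1 (parasite:cell) and washed. They were then held with compound (3.125–50 µM) or IFN-γ 100 ng/mL. Trypomastigotes released into the supernatant were counted in a Neubauer chamber at several days after infection. Three independent experiments, each in triplicate.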

Chain of Cruzipain (Trypanosoma cruzi) (P25779 123-467 limits assumed): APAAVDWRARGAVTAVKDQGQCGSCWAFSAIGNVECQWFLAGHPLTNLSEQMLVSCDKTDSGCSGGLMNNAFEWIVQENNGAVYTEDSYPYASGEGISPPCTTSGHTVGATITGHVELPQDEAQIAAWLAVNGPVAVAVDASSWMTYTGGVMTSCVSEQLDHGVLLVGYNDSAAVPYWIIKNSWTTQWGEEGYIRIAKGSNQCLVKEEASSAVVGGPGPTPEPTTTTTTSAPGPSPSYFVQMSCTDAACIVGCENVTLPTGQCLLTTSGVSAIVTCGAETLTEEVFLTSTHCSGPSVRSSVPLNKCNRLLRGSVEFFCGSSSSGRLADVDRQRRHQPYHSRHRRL
Chain of Rhodesain (Trypanosoma brucei rhodesiense) (Q95PM0 1-450): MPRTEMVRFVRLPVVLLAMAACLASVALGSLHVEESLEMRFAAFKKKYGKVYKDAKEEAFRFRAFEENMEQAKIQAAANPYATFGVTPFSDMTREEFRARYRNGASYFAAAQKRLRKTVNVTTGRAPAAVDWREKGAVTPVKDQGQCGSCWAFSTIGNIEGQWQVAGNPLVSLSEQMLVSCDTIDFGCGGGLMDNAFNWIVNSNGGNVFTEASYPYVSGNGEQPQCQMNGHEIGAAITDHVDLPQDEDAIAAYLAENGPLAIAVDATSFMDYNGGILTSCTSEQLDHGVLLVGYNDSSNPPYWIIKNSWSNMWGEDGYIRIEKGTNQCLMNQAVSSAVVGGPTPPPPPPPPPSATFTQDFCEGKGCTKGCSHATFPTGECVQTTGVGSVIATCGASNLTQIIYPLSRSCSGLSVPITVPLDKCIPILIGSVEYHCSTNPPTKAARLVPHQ
T1 sequence (P25779 whole entry): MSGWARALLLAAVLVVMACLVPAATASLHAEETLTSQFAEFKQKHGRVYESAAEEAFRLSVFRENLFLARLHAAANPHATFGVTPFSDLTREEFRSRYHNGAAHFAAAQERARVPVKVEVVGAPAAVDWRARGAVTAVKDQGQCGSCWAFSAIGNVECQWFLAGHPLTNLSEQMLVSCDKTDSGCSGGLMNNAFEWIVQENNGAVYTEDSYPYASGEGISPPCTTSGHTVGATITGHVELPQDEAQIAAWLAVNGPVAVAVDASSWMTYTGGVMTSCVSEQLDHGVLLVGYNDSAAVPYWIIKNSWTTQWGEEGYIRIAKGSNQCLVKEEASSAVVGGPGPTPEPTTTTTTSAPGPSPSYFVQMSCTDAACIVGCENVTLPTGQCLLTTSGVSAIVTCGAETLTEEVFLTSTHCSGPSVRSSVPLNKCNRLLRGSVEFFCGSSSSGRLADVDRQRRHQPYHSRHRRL
Chain of Rhodesain (Q95PM0 whole entry): as the sequence (Q95PM0 1-450) above

`CCOc1cccc(C(=O)Nc2ccc(-c3nc4ccccc4[nH]3)cc2)c1`: the inhibition in [1] was 88.1%; in [2] it was 72.7%; in assay [3], 53.7%; in assay [4], 75.6%; in assay [5], 89%; in assay [6] it was 100%. The inhibition in [7] stood at 46%; in [8], 100%; in [10], 34.6%; in assay [11], 100%; in assay [12] it was 100%; in [13] it was 16%. In addition, the inhibition in [14] was 97.9%. Moreover, the IC50 in assay [9] amounted to 2.6 µM; in [15] it was 32 µM; in [16], 32 µM; in [17] it was 32 µM.

As for `Cc1ccc(C(=O)c2oc3ccc4c(C)cc(=O)oc4c3c2C)cc1`, the inhibition amounted to 53.6% in assay [1]; 69% in assay [2]; 60.4% in [3]; 77.1% in assay [4]; 3% in [18]; 11% in assay [19]. Besides, the inhibition in [20] is 8%; in assay [21], 12%. The IC50 in assay [15], in assay [16] and in [17] was 32 µM in each case.

Turning to `COCCNC(=O)c1ccc(OC2CCN(Cc3ccc(F)c(F)c3)CC2)c(Cl)c1`, the inhibition worked out at 42% in assay [1]; 74.5% in assay [2]; 42.1% in assay [3]; 83.8% in assay [4]; 18% in [5]; 66% in assay [6]. Moreover, the inhibition in [7] came to 14%; in assay [8] it was 81%; in [22], 29%; in [23], 78%; in assay [24] it was 63%; in [25] it was 75%. Moreover, the inhibition amounted to 78.6% in assay [28]; 68.2% in assay [29]; 98.3% in [30]; 64.7% in [31]; 79.9% in assay [32]. The IC50 in assay [26] was determined as 5 µM; in assay [27] it was 9 µM; in assay [15] it was 32 µM; in assay [16], 32 µM. Besides, the result in assay [33] was Active.
